# Bioassay records deposited in PubChem by PCMD.
# Ec RNAP inh: blocks E. coli RNA polymerase transcription | fluorescence transcription assay | inhibition, %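 (tested at 10 µM)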 | 62,000 compounds, 0.2% hits; in the data active = inhibition above about 20%;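 note: 0% = enzyme without compound and 100% = no enzyme blank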
# Cathepsin G inh: inhibitors of human cathepsin G; P08311; purified enzyme, AMC-tetrapeptide fluorescence, pooled mixtures; inhibition, % at 5 µM (by protocol); 62,000 compounds, 0.2% hits; AID 581;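 active = inhibition above 20% in each of the two mixture wells holding the compound; inactive = inhibition of 20% or less in either well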;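 note: 0% = enzyme control without mixture and 100% = blank lacking enzyme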
# C1s inh: blocks human complement C1s protease activity | AID 538 | mean inhibition % of two 10-compound mixtures (stronger effect = higher value), % at 5 µM (by protocol) | P09871 | 62,000 compounds, 0.16% hits | purified C1s, fluorogenic AMC substrate, pooled mixtures;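 active = inhibition above 20% in each of the two 10-compound mixture wells holding the compound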;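 note: 0% = enzyme wells lacking compound mixture and 100% = no-enzyme blank wells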
# AP complement: orthogonal test for alternative complement pathway inhibitors; AID 1235; inhibition, % at 5 µM; 62,000 compounds, 0.08% hits; Human serum alternative complement pathway, LPS-coated ELISA, C3 deposition; tested in compound mixtures;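 active = inhibition above 30% in each of the two pooled mixtures holding the compound, so the lower value exceeds 30%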;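 note: 0% = serum in Mg-EGTA without compound and 100% = EDTA serum blank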
#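 Test system: human serum complement alternative pathway, C3 deposition onto LPS / Medium: Mg2+-EGTA GVB++ buffer containing human serum at 1:15 dilution / Probe or stimulus: Plate-bound LPS / Times: 1 h at 37 °C / Signal: ELISA with HRP anti-human C3 antibody, TMB substrate, absorbance 450 nm / Measure: percent inhibition / Repeats: two pool placements per compound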
# FXIIa inh mix: factor XIIa (human) inhibition, mixture screen; purified FXIIa, fluorogenic substrate, pooled mixtures; AID 684; 62,000 compounds, 0.2% hits; inhibition, % at 5 µM;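 note: 0% = enzyme without compound and 100% = no enzyme blank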
# Target sequence (P00748 20-372 limits assumed): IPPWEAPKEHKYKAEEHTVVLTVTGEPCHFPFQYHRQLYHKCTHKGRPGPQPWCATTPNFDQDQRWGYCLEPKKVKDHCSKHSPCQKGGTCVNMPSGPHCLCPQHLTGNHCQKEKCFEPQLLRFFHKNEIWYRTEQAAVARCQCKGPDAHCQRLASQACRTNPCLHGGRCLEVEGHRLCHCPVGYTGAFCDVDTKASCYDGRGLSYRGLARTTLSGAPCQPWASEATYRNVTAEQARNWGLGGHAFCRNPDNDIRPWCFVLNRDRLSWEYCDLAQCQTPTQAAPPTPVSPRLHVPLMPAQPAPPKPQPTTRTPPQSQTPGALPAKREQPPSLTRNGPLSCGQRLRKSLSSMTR
# Target sequence (P00748 373-615 limits assumed): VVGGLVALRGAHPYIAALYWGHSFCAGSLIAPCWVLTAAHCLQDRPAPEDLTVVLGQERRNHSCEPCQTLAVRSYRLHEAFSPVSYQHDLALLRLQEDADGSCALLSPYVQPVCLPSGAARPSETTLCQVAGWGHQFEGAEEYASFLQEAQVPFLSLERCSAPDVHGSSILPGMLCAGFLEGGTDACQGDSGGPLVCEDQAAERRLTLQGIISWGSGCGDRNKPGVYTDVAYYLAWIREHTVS
# FXIa mix inh: factor XIa (human) inhibition, mixture screen; P03951; purified FXIa, fluorogenic substrate, pooled mixtures; inhibition, % at 5 µM; 62,000 compounds, 0.19% hits; AID 680;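 note: each value is inhibition by a whole ten-compound pool holding the compound; 0% = enzyme with no mixture and 100% = wells lacking enzyme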
# * marks the source's active call; other numbers are inactive results; x = not tested or not shown. Sampled rows, rich in hits. Any-hit rate of the full collection: about 0.83%. Cut-off read from the data, not from the text of the source, unless noted: active = inhibition above about 20% (passing the limit was not always enough); inactive = the rest.
SMILES,Ec RNAP inh,Cathepsin G inh,C1s inh,AP complement,FXIIa inh mix,FXIa mix inh
O=c1[nH]c(N2CCOCC2)nc2c1CCCC2,x,7,13,17,2,6
Cc1ccc(OC(=O)CCC(=O)N2CCc3ccccc32)cc1,0,12,20,18,3,9
COc1cc(NC(=O)c2csc3c2CCCC3)ncn1,4,34*,38,51,1,24
CCOC(=O)c1c(C)oc2c1c(/C=N/c1ccccn1)c(O)c1ccccc12,8,0,-2,11,69*,9
CC(C)C(NC(=O)c1ccccc1NC(=O)c1ccco1)C(=O)O (centres undefined),5,4,-3,0,-2,12
CCC(=O)Nc1ccc(C(=O)Nc2ccc3c(c2)OCO3)cc1,-2,16,21*,12,0,7
COc1ccc2c(c1)CCc1c(C(=O)NCc3ccc(F)cc3)noc1-2,-15,93*,44*,17,4,27
CCOc1ccc(C2C=C(c3ccc(C)cc3)Nc3ncnn32)cc1 (centres undefined),-5,-1,-17,-2,-18,23*
Clc1ccc(OCc2nn3c(C4CCCCC4)nnc3s2)c(Cl)c1,3,4,1,5,11,0
CC1(C)CC(=O)C(C=NCC2CCN(C(=O)Nc3ccccc3)CC2)=C(O)C1,3,1,-23,6,11,7
COc1cccc(C2c3c(oc4ccc(Cl)cc4c3=O)C(=O)N2c2cc(C)on2)c1OC (centres undefined),3,12,17,10,6,6
CCNc1nc(NC(C)C)nc(OCCNS(=O)(=O)c2cc(C)ccc2C)n1,8,14,4,32*,2,5
CN1CCCCCC1=NC1=C(C#N)CCCC1,6,4,7,11,1,4
CC(=O)C1=C(C)Nc2cc(C(F)(F)F)ccc2S1,62*,10,1,16,3,14
Cc1cc(=O)c2n(Cc3ccccc3Cl)nc[n+]2[nH]1,57*,3,5,-1,4,5
COc1ccc(C2(C(F)(F)F)NC(=O)N(C)C(=O)N2C)cc1 (centres undefined),9,1,3,2,6,4
COc1ccc(S(=O)(=O)N2CCC(NC(=O)Nc3ccc(C)cc3)CC2)cc1,5,1,4,-11,22*,4
COC(=O)C1=C(C)NC(=O)CC1c1cc2c(cc1Br)OCO2 (centres undefined),4,31,8,16,8,3
CN(CC(=O)NC1CCCc2ccccc21)S(=O)(=O)c1ccc2c(c1)c(=O)n(C)c(=O)n2C (centres undefined),2,-2,-15,8,26*,7
O=C(Nc1ccc(-n2cnnn2)cc1)C1CCC1,1,3,-21,-4,20*,7
CC(NC(=O)c1cc2ccccc2o1)c1cccs1 (centres undefined),8,1,-18,9,0,7
O=c1c(-c2ccco2)[n+]([O-])c2ccccc2n1OCc1ccccn1,13,20,29*,9,-16,29*
CC(=O)C1=C(O)CCC1=N,6,0,-62,39*,2,-9
COc1cccc(C(c2sc3ncnn3c2O)N2CCN(C(=O)c3ccco3)CC2)c1 (centres undefined),12,8,11,1,1,9
COc1ccc2c(c1)CCc1c(C(=O)NCCc3ccc(OC)c(OC)c3)noc1-2,-5,52,-15,7,0,4
SMILES,Ec RNAP inh,Cathepsin G inh,C1s inh,AP complement,FXIIa inh mix,FXIa mix inh
CC(C)OCCCn1c(=NC(=O)c2ccncc2)c(C#N)cc2c(=O)n3ccccc3nc21,-13,-15,-90,38*,7,-30
CCOc1cc(C)c(S(=O)(=O)NC2CCCCC2)cc1C,5,8,9,17,0,5
CCCn1c(NCc2ccc(C)o2)nc2ccccc21,0,-1,1,-2,10,26*
COc1cc(C)nc(N2CCCC(C(=O)Nc3cccc(Cl)c3C)C2)n1 (centres undefined),5,7,5,4,4,21*
O=c1cc(N2CCC(Cc3ccccc3)CC2)[nH]c(=O)n1C1CCCCC1,0,4,-2,13,3,-1
COc1cccc(C(=O)Nc2ncc3c(n2)CC(C)CC3=O)c1 (centres undefined),4,9,5,18,-23,6
CN(C)CCN1C(=O)c2oc3ccc(Cl)cc3c(=O)c2C1c1cccc(Br)c1 (centres undefined),7,10,8,4,14,14
O=C(Cc1ccc(-c2ccccc2)cc1)NCCN1CCOCC1,3,10,24*,2,3,9
c1ccc(-c2ccc(-c3ccccn3)nn2)nc1,7,1,3,7,6,0
COc1ccc(OC)c(S(=O)(=O)Nc2ccc(O)c3ccccc23)c1,28*,10,-2,5,3,-2
CC(=O)c1ccc(-n2nncc2C(C)(C)C)cc1,0,-1,-2,13,34*,1
COc1ccc(CNC(=O)CN(CC2CCCO2)C(=O)CNS(=O)(=O)c2ccc(F)cc2)cc1 (centres undefined),2,-12,-59,13,1,-2
COc1ccc(C(=O)NCC2OCCc3ccccc32)c(O)c1 (centres undefined),3,5,-11,19,11,-3
CCOC(=O)c1cc(NC(=O)Nc2ccc(OC)c(OC)c2)c(C)nc1C,2,-2,1,2,9,29*
COc1ccc(-c2nnn(CC(=O)c3ccc4c(c3)OCCO4)n2)cc1OC,10,9,2,0,3,20*
COC(=O)c1ccccc1NC(=O)Cn1cnc2cc(C)c(C)cc21,-4,6,-8,7,-1,0
CCc1cc2c(SCC(=O)c3cccs3)ncnc2s1,24*,15,15,-1,-16,4
CC(NC(=O)c1ccccc1NC(=O)c1ccco1)c1ccccc1 (centres undefined),5,8,6,5,7,24*
CCOC(=O)c1c(NC(=O)c2cccs2)sc2c1CC(C)(C)OC2,3,6,1,10,-20,21*
Cn1c(=O)c2cc(NC(=O)c3ccccc3Cl)c(=O)oc2n(C)c1=O,7,20*,14,21,1,33*
COc1ccc(-n2c(=O)c3c4c(sc3n3c(C)nnc23)CC(C)CC4)cc1 (centres undefined),9,x,x,x,x,x
CCN(CC)CCCNc1oc(-c2cccc(Cl)c2)nc1C#N,4,3,-48,5,-18,-12
COc1nc(Nc2ccc3c(c2)OCO3)nc(OC)n1,6,6,12,12,4,8
CCn1c(SCC(=O)NC(=O)Nc2ccc3c(c2)OCCO3)nnc1-c1cccs1,22*,-7,-9,-9,3,4
CCCCOc1ccccc1C1C(C(=O)OC)=C(C)N(C)C(C)=C1C(=O)OC,2,-10,-53,-9,-18,-6
